Bioassay records as filed in PubChem.
Sampled rows, rich in hits. Any-hit rate of the full collection: about 1.2%.
ARNT-TACC3 inh = disrupts binding between human ARNT and TACC3; Q9Y6A5; 390,000 tested, 0.66% active; AID 623870; AlphaScreen His-ARNT PAS-B/GST-TACC3 binding, luminescence; TACC3 fragment carries E629A point mutation; inhibition, % at 9.99 µM;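 active = mean inhibition of replicates at least 50% and at least half of replicates each reaching 50%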
CAL PDZ FP-1 = blocks peptide binding to human CAL PDZ domain; inhibition, % at 20 µM; 330,000 tested, 0.02% active; Q9HD26; purified CAL PDZ, TMR-peptide fluorescence polarization, 1 h; AID 504414;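 active = highest replicate inhibition of at least 40%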
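Assay system – tagged CAL PDZ protein CerCALP, purified · Timing – 1 h at RT · Compound – single point, 20 µM · Measured by – fluorescence polarization from S- and P-plane intensities, G-factor corrected · Evaluation – inhibition from polarization loss · Probe or stimulus – TMR reporter peptide T*-PRC34 · Buffer or medium – pH 7.4 phosphate-saline buffer, reducing agent, detergent, IgG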
CaV13 ICDI inh = Primary screen for inhibitors of IQ motif and Ca2+-dependent inactivation inhibitor domain binding in CACNA1D, Förster resonance energy transfer in living cells, …; HEK cells, CFP/YFP FRET ICDI-IQ, plate reader, 10 min; percent FRET-ratio fall versus neutral wells; inhibition, % at 12.3 µM; 340,000 tested, 0.098% active;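 active = mean replicate inhibition of at least 30% and at least 1% of replicates passing that level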
CAL PDZ FP-2 = CAL PDZ (human) peptide binding inhibition; purified CAL PDZ, TMR-peptide fluorescence polarization, 1 h; inhibition, % at 24.9 µM; 300,000 tested, 0.92% active;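 active = mean inhibition of at least 30% with at least half of replicates also reaching 30%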
Numbers stand for hits; . = inactive; / = no result given; + = active, no number.

SMILES	ARNT-TACC3 inh	CAL PDZ FP-1	CaV13 ICDI inh	CAL PDZ FP-2
COc1ccc(OC)c(/C=C2\NC(=O)NC2=O)c1	.	.	.	45
COc1cccc(C(=O)NC2CC3CCC(C2)N3Cc2ccccc2)c1 (stereo not drawn)	.	.	.	39
COc1ccccc1OCC(=O)N1CCCC(Nc2ccc(F)c(F)c2)C1 (stereo not drawn)	.	.	.	+
Cc1c(Cl)cccc1NC(=O)c1ncn[nH]1	73	.	.	.
C/C(=N\NC(=O)COc1ccccc1-c1ccccc1)c1cccnc1	.	.	.	.
COc1cc(OC)cc(C(=O)N[C@H](C(=O)Nc2ccccc2N2CCOCC2)C(C)C)c1	.	.	.	39
CCN(CC)C(=O)CSc1nnc(-c2cnccn2)n1-c1ccccc1	.	.	/	.
COc1ccccc1-c1nc(SCC(=O)Nc2ccccc2)n[nH]1	.	.	.	.
COCCCNC1CS(=O)(=O)CC1O (stereo not drawn)	.	.	.	72.5
CC(/C=N/NC(=O)c1ccncc1)=C\c1ccccc1	.	.	.	.
C[C@@H]1CN([C@H](C)CO)C(=O)Cc2cc(NC(=O)CCN3CCOCC3)ccc2O[C@@H]1CN(C)C(=O)Nc1cccc2ccccc12	.	/	/	/
Cc1ccc(CNS(=O)(=O)c2ccc(C(F)(F)F)cc2)n1C	.	.	.	58
Cc1cccn2c(=O)c3cc(C(=O)NC(C)c4ccccc4)c(=N)n(CCCn4ccnc4)c3nc12 (stereo not drawn)	.	.	75.3	.
Cc1cccc(C)c1NC(=S)NC(C)(C)CO	.	.	.	79
COc1ccccc1N=Cc1c(C)[nH]n(-c2ccc(C)cc2C)c1=O	.	.	.	.
CC(C)C(c1nnnn1C1CCCCC1)N1CCc2ccccc21 (stereo not drawn)	/	.	.	.
Cc1ccc(-c2cc(C(=O)Nc3ccncc3)c3ccccc3n2)cc1	.	.	.	31.7
Cc1ccc(CNC(=O)C(c2ccccc2)c2ccccc2)cc1	.	.	.	94
OCCSCC(O)CC(O)c1ccccc1 (stereo not drawn)	.	/	/	/
CCCC(=O)NC(c1ccc(C(C)C)cc1)c1ccc2cccnc2c1O (stereo not drawn)	.	.	.	.
C[C@@H]1CN([C@H](C)CO)C(=O)c2cccc(NS(=O)(=O)c3ccccc3)c2O[C@@H]1CN(C)S(C)(=O)=O	.	/	/	/
Cc1ncc(CO)c(/C=N/NC(=S)Nc2ccc(F)cc2)c1O	54	.	.	.
COC(=O)c1ccc(-c2ccc(C(c3c(C)[nH][nH]c3=O)c3c(C)[nH][nH]c3=O)o2)cc1	.	.	.	.
C[C@H]1CN([C@@H](C)CO)C(=O)c2cc(NS(=O)(=O)c3ccc(Cl)cc3)ccc2O[C@@H]1CN(C)S(=O)(=O)c1ccc(Cl)cc1	.	/	/	/
C=CCn1c(SCC(=O)N2CC(=O)Nc3ccccc32)nc2scc(-c3ccccc3)c2c1=O	/	.	.	.
SMILES	ARNT-TACC3 inh	CAL PDZ FP-1	CaV13 ICDI inh	CAL PDZ FP-2
COc1ccc(-c2csc(NC(=O)CN3C(=O)C4CCCCC4C3=O)n2)cc1OC (stereo not drawn)	.	.	.	.
O=C(CSc1n[nH]c(-c2cccnc2)n1)Nc1ccccc1	.	.	.	.
C[C@H](O)C#Cc1cnc2c(c1)C(=O)N([C@@H](C)CO)C[C@H](C)[C@@H](CN(C)C(=O)Cc1ccccn1)O2	.	/	/	/
COc1cccc(S(=O)(=O)Nc2ccc3c(c2)OC[C@@H](C)N(Cc2cc(F)ccc2F)C[C@@H](C)[C@H](OC)CN(C)C3=O)c1	.	/	/	/
COc1ccccc1/C=N/NC(=O)c1ccc2c(c1)OCO2	.	/	.	69.9
Cc1cccc2[nH]c(CN(C)C(=O)C3CCC(=O)N(C4CC4)C3)nc12 (stereo not drawn)	.	.	.	42.7
Nc1[nH]c(N=NC(=O)c2ccc(F)cc2)c2ccccc12	.	.	.	/
COc1ccccc1CNC(=O)COC(=O)CC1CC2CCC1C2 (stereo not drawn)	.	.	.	80.3
Cc1cc([N+](=O)[O-])nn1CC(=O)N(C)C1CCCCC1	/	.	.	54
C[C@@H]1CN([C@H](C)CO)C(=O)c2cc(NS(=O)(=O)c3ccc(Cl)cc3)ccc2O[C@@H]1CN(C)Cc1ccc(C(=O)Nc2ccccc2N)cc1	.	/	/	/
CCOC(=O)/C(N=Nc1c(C)n(C)n(-c2ccccc2)c1=O)=C(\C)O	72.1	.	.	.
FC(F)(F)c1cccc(Cc2noc(CN3CCSCC3)n2)c1	.	.	.	.
CC(=O)NC(c1ccc(Cl)cc1)c1ccc2cccnc2c1O (stereo not drawn)	.	.	.	.
CC(=O)N(C)C[C@@H]1Oc2cc(-c3ccc(C)cc3)ccc2S(=O)(=O)N([C@@H](C)CO)C[C@H]1C	.	/	/	/
Cc1ccc(S(=O)(=O)Nc2ccc(Nc3ccccc3)cc2)cc1	.	.	68	.
C/C(=N\NC(=O)c1ccc2c(c1)OCO2)c1ccc(C(=O)O)s1	.	.	.	.
COCCNC(=O)C[C@@H]1CC[C@@H]2[C@H](COC[C@@H](O)CN2Cc2cccc(-c3ccncc3)c2)O1	.	/	/	/
CC(C)(C)OC(=O)N1CCC[C@H]1C(=O)N/N=C/c1cccc2cccnc12	90.8	.	.	.
NS(=O)(=O)c1ccc(CCNC(=O)COC(=O)C2CCC2)cc1	.	.	.	47
CCCCSC1(SCCCC)N=C(N)C2(C#N)C(c3ccccc3)NC(C)=CC12C#N (stereo not drawn)	56.0	.	/	.
CCOC(=O)C1CCN(c2ccc(Cl)nn2)CC1	.	.	.	.
CC(=O)C1=C(C)Nc2ncnn2C1c1ccccc1Cl (stereo not drawn)	.	.	.	.
C[C@H]1CN([C@@H](C)CO)C(=O)c2cccc(NS(=O)(=O)c3cn(C)cn3)c2O[C@H]1CN(C)S(=O)(=O)c1ccccc1	.	/	/	/
Cc1cccc(NC(=O)[C@@H]2CCCN2C(=O)OC(C)(C)C)c1	.	.	.	.
CN1CCN(C(=O)Cn2ncc3c([nH]c4ccccc43)c2=O)CC1	.	.	.	.
SMILES	ARNT-TACC3 inh	CAL PDZ FP-1	CaV13 ICDI inh	CAL PDZ FP-2
CCC(=O)N1CCc2cc(S(=O)(=O)NCCC(=O)NCc3ccc(F)cc3)ccc21	.	.	.	37.0
CNC[C@@H]1Oc2c(NC(=O)c3ccncc3)cccc2C(=O)N([C@H](C)CO)C[C@H]1C	.	/	/	/
Cc1ccc(OCC(=O)N/N=C/c2cccc3cccnc23)cc1	64.1	.	.	.
O=C(O)C1Nc2c(O)cccc2C2C=CCC12 (stereo not drawn)	75	.	.	.
CC(=O)/C(N=Nc1c(C)n(C)n(-c2ccccc2)c1=O)=C(\C)O	.	.	.	.
CCN1C(=O)c2cccc3c(S(=O)(=O)N(C)C)ccc1c23	/	/	42	/
COc1ccc(C(C)NC(=O)c2ccncc2)cc1OC (stereo not drawn)	.	.	.	76
